Experiments:
[1] = Cytotoxicity against HeLa cells after 72 hrs; assay type: cell-based; settings: human
How it was run: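 HeLa cells grown in RPMI 1640 with 10% heat-inactivated FBS and gentamicin, then harvested in log phase by trypsinization. About 10 000 cells/well were preincubated 48 h before compound addition (10 mM DMSO stock diluted 1:200 in medium). Cells were exposed 72 h at 37 °C, 5% CO2, fixed with glutaraldehyde and stained with methylene blue. Stain was eluted with HCl and OD read at 660 nm to give CC50.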

[2] = system: Trypanosoma cruzi; test: Inhibition of Trypanosoma cruzi Tulahuen in BALB/c mouse blood; assay type: functional
How it was run: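 Trypomastigote lysis assay: mouse blood (from infected BALB/c, cardiac puncture) holding 5 × 10^4 bloodstream trypomastigotes per well, compound added from 10 mM DMSO stock diluted in BHI; DMSO controls (final 1/1000). 24 h at 4 °C, then microscopic counting at 400×. Triplicates, experiments repeated 3–4 times; lysis relative to control; LC50 = minimal concentration lysing 50%.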

[3] = Inhibition of Saccharomyces cerevisiae FTase
[4] = system: Mus musculus; test: Survival of BALB/c mouse infected with Trypanosoma cruzi trypomastigotes at 3.2 mg/kg/day relative to control; assay type: functional
How it was run: (§1)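 Male BALB/c mice, 60 days old, infected intraperitoneally with 500 bloodstream trypomastigotes (groups of five; untreated infected controls, six). Oral dosing (25 µL) from 30 min post-infection, five times weekly, 39 doses total (21 at 3.2 mg/kg/day). Control mice got physiological solution. Parasitemia checked by tail-blood microscopy twice weekly. Survival recorded to day 115 pi.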

[5] = system: Mus musculus; test: Survival of BALB/c mouse infected with Trypanosoma cruzi trypomastigotes at 6.4 mg/kg/day relative to control; assay type: functional; how it was run: as §1
[6] = system: Vero; test: Cytotoxicity against Vero cells at 100 uM; assay type: cell-based; settings: chlorocebus sabaeus
How it was run: (§2)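 Vero cells cultured in RPMI 1640 with 5% heat-inactivated FBS. 10^4 cells/well were incubated with compound at 37 °C, 5% CO2, in triplicate per concentration. DMSO was the diluent at a final 1/1000, and DMSO-only wells served as control. Toxicity was judged by cell morphology and confluent growth.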

[7] = system: Vero; test: Effect on Vero cell morphology at 100 uM; assay type: functional, cell-based; settings: Chlorocebus sabaeus; how it was run: as §2
[8] = system: Mus musculus; test: Survival of BALB/c mouse infected with Trypanosoma cruzi trypomastigotes at 7 mg/kg/day relative to control; assay type: functional; how it was run: as §1

SMILES	CC50 at 72 h [1] [µM]	LC50 [2] [µM]	IC50 [3] [µM]	also measured
N[C@H](C(=O)Nc1ccc(NC(=O)/C=C/c2ccc(-c3ccc([N+](=O)[O-])cc3)o2)cc1C(=O)c1ccccc1)c1ccccc1	> 80	> 50	0.046	
N[C@@H](Cc1ccccc1)C(=O)Nc1ccc(NC(=O)/C=C/c2ccc(-c3ccc([N+](=O)[O-])cc3)o2)cc1C(=O)c1ccccc1	> 79	> 10	0.003	
O=C(/C=C/c1ccc(-c2ccc([N+](=O)[O-])cc2)o1)Nc1ccc(NC(=O)Cc2ccc(C(F)(F)F)cc2)c(C(=O)c2ccccc2)c1	> 57	50	0.026	
O=C(/C=C/c1ccc(-c2ccc([N+](=O)[O-])cc2)o1)Nc1ccc(NC(=O)C(c2ccccc2)N2CCN(C3CCCCC3)CC2)c(C(=O)c2ccccc2)c1 (configuration not stated)	42	1	0.34	
CSCC[C@H](N)C(=O)Nc1ccc(NC(=O)/C=C/c2ccc(-c3ccc([N+](=O)[O-])cc3)o2)cc1C(=O)c1ccccc1	> 81	> 10	1.77	
CN1CCN(C(C(=O)Nc2ccc(NC(=O)/C=C/c3ccc(-c4ccc([N+](=O)[O-])cc4)o3)cc2C(=O)c2ccccc2)c2ccc(Cl)cc2)CC1 (configuration not stated)	38.6	10	0.125	
CN1CCN(C(C(=O)Nc2ccc(NC(=O)/C=C/c3ccc(-c4ccc([N+](=O)[O-])cc4)o3)cc2C(=O)c2ccccc2)c2ccccc2)CC1 (configuration not stated)	37	10	0.01	
CC(C)NC(=O)CN1CCN(C(C(=O)Nc2ccc(NC(=O)/C=C/c3ccc(-c4ccc([N+](=O)[O-])cc4)o3)cc2C(=O)c2ccccc2)c2ccccc2)CC1 (configuration not stated)		> 50	0.34	
Cc1ccc(CC(=O)Nc2ccc(NC(=O)/C=C/c3ccc(-c4ccc([N+](=O)[O-])cc4)o3)cc2C(=O)c2ccccc2)cc1	> 85	> 100	0.035	
CC(C)C[C@@H](N)C(=O)Nc1ccc(NC(=O)/C=C/c2ccc(-c3ccc([N+](=O)[O-])cc3)o2)cc1C(=O)c1ccccc1	47.8	0.1	0.5	
O=C(/C=C/c1ccc(-c2ccc([N+](=O)[O-])cc2)o1)Nc1ccc(NC(=O)C(c2ccccc2)N2CCOCC2)c(C(=O)c2ccccc2)c1 (configuration not stated)	> 76	50	0.66	
O=C(/C=C/c1ccc(-c2ccc([N+](=O)[O-])cc2)o1)Nc1ccc(NC(=O)C(c2ccccc2)N2CCCCC2)c(C(=O)c2ccccc2)c1 (configuration not stated)		50	0.455	
O=C(/C=C/c1ccc(-c2ccc([N+](=O)[O-])cc2)o1)Nc1ccc(NC(=O)C(c2ccccc2)N2CCN(CCO)CC2)c(C(=O)c2ccccc2)c1 (configuration not stated)	71	10	0.43	
CSCC[C@@H](N)C(=O)Nc1ccc(NC(=O)/C=C/c2ccc(-c3ccc([N+](=O)[O-])cc3)o2)cc1C(=O)c1ccccc1	> 81	> 10	0.5	
CC(C)C[C@H](N)C(=O)Nc1ccc(NC(=O)/C=C/c2ccc(-c3ccc([N+](=O)[O-])cc3)o2)cc1C(=O)c1ccccc1	> 83	1	0.36	
NC(C(=O)Nc1ccc(NC(=O)/C=C/c2ccc(-c3ccc([N+](=O)[O-])cc3)o2)cc1C(=O)c1ccccc1)c1ccc(C(F)(F)F)cc1 (configuration not stated)		10	0.017	
CC(C)(C)OC(=O)NC(C(=O)Nc1ccc(NC(=O)/C=C/c2ccc(-c3ccc([N+](=O)[O-])cc3)o2)cc1C(=O)c1ccccc1)c1ccc(C(F)(F)F)cc1 (configuration not stated)		50	0.008	

SMILES	CC50 at 72 h [1] [µM]	LC50 [2] [µM]	IC50 [3] [µM]	also measured
N[C@H](Cc1ccccc1)C(=O)Nc1ccc(NC(=O)/C=C/c2ccc(-c3ccc([N+](=O)[O-])cc3)o2)cc1C(=O)c1ccccc1	> 78	0.001	0.116	survival at 3.2 mg/kg/day [4]: 0%; survival at 6.4 mg/kg/day [5]: 80%; Activity [6]: Non-toxic; Activity [7]: Non-toxic
O=C(/C=C/c1ccc(-c2ccc([N+](=O)[O-])cc2)o1)Nc1ccc(NC(=O)C(c2ccccc2)N2CCN(c3ccccc3)CC2)c(C(=O)c2ccccc2)c1 (configuration not stated)		> 50	0.3	
O=C(/C=C/c1ccc(-c2ccc([N+](=O)[O-])cc2)o1)Nc1ccc(NC(=O)C(c2ccccc2)N2CCN(Cc3ccccc3)CC2)c(C(=O)c2ccccc2)c1 (configuration not stated)		50	0.66	
CCN1CCN(C(C(=O)Nc2ccc(NC(=O)/C=C/c3ccc(-c4ccc([N+](=O)[O-])cc4)o3)cc2C(=O)c2ccccc2)c2ccccc2)CC1 (configuration not stated)		> 50	> 10	
N[C@@H](Cc1c[nH]c2ccccc12)C(=O)Nc1ccc(NC(=O)/C=C/c2ccc(-c3ccc([N+](=O)[O-])cc3)o2)cc1C(=O)c1ccccc1		10	0.58	
N[C@@H](C(=O)Nc1ccc(NC(=O)/C=C/c2ccc(-c3ccc([N+](=O)[O-])cc3)o2)cc1C(=O)c1ccccc1)c1ccccc1	> 80	> 50	0.008	
CC[C@H](C)[C@H](N)C(=O)Nc1ccc(NC(=O)/C=C/c2ccc(-c3ccc([N+](=O)[O-])cc3)o2)cc1C(=O)c1ccccc1	> 83	0.1	0.15	
N[C@H](Cc1ccc(Cl)cc1)C(=O)Nc1ccc(NC(=O)/C=C/c2ccc(-c3ccc([N+](=O)[O-])cc3)o2)cc1C(=O)c1ccccc1	> 74.5	> 10	0.07	
CCCN1CCN(C(C(=O)Nc2ccc(NC(=O)/C=C/c3ccc(-c4ccc([N+](=O)[O-])cc4)o3)cc2C(=O)c2ccccc2)c2ccccc2)CC1 (configuration not stated)	68	0.01	0.125	Activity [6]: Non-toxic; survival at 7 mg/kg/day [8]: 60%; Activity [7]: Non-toxic
Cc1ccc(CC(=O)Nc2ccc(NC(=O)/C=C/c3ccc(-c4ccc(S(C)(=O)=O)cc4)o3)cc2C(=O)c2ccccc2)cc1		50	0.03	
NC(Cc1ccc(C(F)(F)F)cc1)C(=O)Nc1ccc(NC(=O)/C=C/c2ccc(-c3ccc([N+](=O)[O-])cc3)o2)cc1C(=O)c1ccccc1 (configuration not stated)		50	0.095	
CCc1ccc(-c2ccc(/C=C/C(=O)Nc3ccc(NC(=O)Cc4ccc(C)cc4)c(C(=O)c4ccccc4)c3)o2)cc1		50	0.09	
N[C@@H](Cc1ccc(Cl)cc1)C(=O)Nc1ccc(NC(=O)/C=C/c2ccc(-c3ccc([N+](=O)[O-])cc3)o2)cc1C(=O)c1ccccc1	> 74.5	1	0.06	
CC(C)(C)OC(=O)NC(Cc1ccc(C(F)(F)F)cc1)C(=O)Nc1ccc(NC(=O)/C=C/c2ccc(-c3ccc([N+](=O)[O-])cc3)o2)cc1C(=O)c1ccccc1 (configuration not stated)		> 50	0.285	
NC(C(=O)Nc1ccc(NC(=O)/C=C/c2ccc(-c3ccc([N+](=O)[O-])cc3)o2)cc1C(=O)c1ccccc1)c1ccc(F)cc1 (configuration not stated)	> 78	50	0.025	
O=C1CCN(C(C(=O)Nc2ccc(NC(=O)/C=C/c3ccc(-c4ccc([N+](=O)[O-])cc4)o3)cc2C(=O)c2ccccc2)c2ccccc2)CC1 (configuration not stated)		1		

— ChEMBL document CHEMBL1139470, “Benzophenone-based farnesyltransferase inhibitors with high activity against Trypanosoma cruzi” (J Med Chem, 2005)
